Tested on: HEK-293T
Test: Multiplex assay against HEK293T
Assay type: toxicity, cell-based
Conditions: human
Outline: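 Values for tubulin, mitochondrial-mass and membrane-permeability phenotypes are per cents of cells with healthy nuclei. These cells were identified by CellPathfinder machine-learning gating of live cells that had been stained at seeding with Hoechst33342, BioTracker Green Microtubule Cytoskeleton Dye, MitoTracker Red and Annexin V Alexa Fluor 680 and imaged on a CQ1 microscope at 37°C and 5% CO2 after compound addition. The gating first set Hoechst high-intensity objects apart from normal cells, then split normal cells into healthy, pyknosed or fragmented nuclei, and pyknosed cells into mitotic or apoptotic.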

[1] = 12 h, 1 µM, compound concentration 1 uM, replicate 1
[2] = 12 h, 1 µM, compound concentration 1 uM, replicate 2
[3] = 12 h, 10 µM, compound concentration 10 uM, replicate 1
[4] = 12 h, 10 µM, compound concentration 10 uM, replicate 2
[5] = 24 h, 1 µM, compound concentration 1 uM, replicate 1
[6] = 24 h, 1 µM, compound concentration 1 uM, replicate 2
[7] = 24 h, 10 µM, compound concentration 10 uM, replicate 1
[8] = 24 h, 10 µM, compound concentration 10 uM, replicate 2
[9] = 48 h, 1 µM, compound concentration 1 uM, replicate 1
[10] = 48 h, 1 µM, compound concentration 1 uM, replicate 2
[11] = 48 h, 10 µM, compound concentration 10 uM, replicate 1
[12] = 48 h, 10 µM, compound concentration 10 uM, replicate 2

## O=C1[C@H](Cc2ccc(O)cc2)N2C(=O)CCN(C(=O)NCc3ccccc3)[C@H]2CN1Cc1cccc2ccccc12
[1]
  Population Apoptotic (%): 44%
  Population Fragmented Nuclei (%): 6%
  Population Healthy Nuclei (%): 80%
  Population Hoechst High Intensity Objects (%): 6%
  Population Membrane Permeable-Phenotype (%): 0%
  Population Mitochondria Different-Phenotype (%): 54%
  Population Mitotic Cells (%): 55%
  Population Normal (%): 93%
  Population Pyknosed Nuclei (%): 12%
  Population Tubulin-Different-Phenotype (%): 46%
  Total Cell Count: 374
[2]
  Population Apoptotic (%): 46%
  Population Fragmented Nuclei (%): 7%
  Population Healthy Nuclei (%): 78%
  Population Hoechst High Intensity Objects (%): 8%
  Population Mitochondria Different-Phenotype (%): 68%
  Population Mitotic Cells (%): 53%
  Population Normal (%): 91%
  Population Pyknosed Nuclei (%): 13%
  Population Tubulin-Different-Phenotype (%): 33%
  Total Cell Count: 259
[3]
  Population Apoptotic (%): 68%
  Population Fragmented Nuclei (%): 5%
  Population Healthy Nuclei (%): 74%
  Population Hoechst High Intensity Objects (%): 11%
  Population Membrane Permeable-Phenotype (%): 0%
  Population Mitochondria Different-Phenotype (%): 90%
  Population Mitotic Cells (%): 31%
  Population Normal (%): 88%
  Population Pyknosed Nuclei (%): 20%
  Population Tubulin-Different-Phenotype (%): 76%
  Total Cell Count: 340
[4]
  Population Apoptotic (%): 60%
  Population Healthy Nuclei (%): 82%
  Population Hoechst High Intensity Objects (%): 14%
  Population Mitochondria Different-Phenotype (%): 93%
  Population Mitotic Cells (%): 40%
  Population Normal (%): 85%
  Population Pyknosed Nuclei (%): 11%
  Population Tubulin-Different-Phenotype (%): 67%
  Total Cell Count: 257
[5]
  Population Apoptotic (%): 23%
  Population Fragmented Nuclei (%): 7%
  Population Healthy Nuclei (%): 80%
  Population Hoechst High Intensity Objects (%): 7%
  Population Membrane Permeable-Phenotype (%): 0%
  Population Mitochondria Different-Phenotype (%): 49%
  Population Mitotic Cells (%): 76%
  Population Normal (%): 92%
  Population Pyknosed Nuclei (%): 11%
  Population Tubulin-Different-Phenotype (%): 38%
  Total Cell Count: 470
[6]
  Population Apoptotic (%): 55%
  Population Fragmented Nuclei (%): 8%
  Population Healthy Nuclei (%): 77%
  Population Hoechst High Intensity Objects (%): 8%
  Population Mitochondria Different-Phenotype (%): 47%
  Population Mitotic Cells (%): 45%
  Population Normal (%): 91%
  Population Pyknosed Nuclei (%): 14%
  Population Tubulin-Different-Phenotype (%): 24%
  Total Cell Count: 305
[7]
  Population Apoptotic (%): 68%
  Population Fragmented Nuclei (%): 7%
  Population Healthy Nuclei (%): 75%
  Population Hoechst High Intensity Objects (%): 11%
  Population Membrane Permeable-Phenotype (%): 0%
  Population Mitochondria Different-Phenotype (%): 94%
  Population Mitotic Cells (%): 31%
  Population Normal (%): 88%
  Population Pyknosed Nuclei (%): 16%
  Population Tubulin-Different-Phenotype (%): 65%
  Total Cell Count: 278
[8]
  Population Apoptotic (%): 74%
  Population Fragmented Nuclei (%): 9%
  Population Healthy Nuclei (%): 77%
  Population Hoechst High Intensity Objects (%): 14%
  Population Mitochondria Different-Phenotype (%): 95%
  Population Mitotic Cells (%): 25%
  Population Normal (%): 85%
  Population Pyknosed Nuclei (%): 12%
  Population Tubulin-Different-Phenotype (%): 70%
  Total Cell Count: 249
[9]
  Population Apoptotic (%): 30%
  Population Fragmented Nuclei (%): 14%
  Population Healthy Nuclei (%): 78%
  Population Hoechst High Intensity Objects (%): 4%
  Population Membrane Permeable-Phenotype (%): 0%
  Population Mitochondria Different-Phenotype (%): 34%
  Population Mitotic Cells (%): 69%
  Population Normal (%): 95%
  Population Pyknosed Nuclei (%): 6%
  Population Tubulin-Different-Phenotype (%): 26%
  Total Cell Count: 730
[10]
  Population Apoptotic (%): 50%
  Population Fragmented Nuclei (%): 11%
  Population Healthy Nuclei (%): 81%
  Population Hoechst High Intensity Objects (%): 3%
  Population Mitochondria Different-Phenotype (%): 29%
  Population Mitotic Cells (%): 50%
  Population Normal (%): 96%
  Population Pyknosed Nuclei (%): 7%
  Population Tubulin-Different-Phenotype (%): 19%
  Total Cell Count: 472
[11]
  Population Apoptotic (%): 71%
  Population Fragmented Nuclei (%): 8%
  Population Healthy Nuclei (%): 79%
  Population Hoechst High Intensity Objects (%): 10%
  Population Membrane Permeable-Phenotype (%): 0%
  Population Mitochondria Different-Phenotype (%): 94%
  Population Mitotic Cells (%): 28%
  Population Normal (%): 89%
  Population Pyknosed Nuclei (%): 11%
  Population Tubulin-Different-Phenotype (%): 63%
  Total Cell Count: 297
[12]
  Population Apoptotic (%): 57%
  Population Fragmented Nuclei (%): 11%
  Population Healthy Nuclei (%): 73%
  Population Hoechst High Intensity Objects (%): 20%
  Population Mitochondria Different-Phenotype (%): 88%
  Population Mitotic Cells (%): 42%
  Population Normal (%): 79%
  Population Pyknosed Nuclei (%): 14%
  Population Tubulin-Different-Phenotype (%): 72%
  Total Cell Count: 232

Source: ChEMBL document CHEMBL5058577, “EUbOPEN Chemogenomics Library 2 (Multiplex)” (2022)
